Tests used:
[1] = molecular target: Macrophage colony-stimulating factor 1 receptor (Homo sapiens, UniProt P07333); assay: […] at recombinant human N-terminal His6-tagged FMS (538 to end residues) expressed in baculovirus infected Sf21 insect cells using IGF-R1tide as substrate in presence of [gamma-33P]-ATP or [gamma-32P]-ATP
[2] = Cmax in CD-1 mouse at 3 mg/kg, iv; format: ADME, organism-based; design: dose 3 mg/kg, route intravenous; details: in vivo
[3] = AUC (0 to 7 hrs) in CD-1 mouse at 3 mg/kg, iv; format: ADME, organism-based; design: dose 3 mg/kg, time < 7 hr, route intravenous; details: in vivo
[4] = Volume of distribution in CD-1 mouse at 3 mg/kg, iv; format: ADME, organism-based; details: in vivo
[5] = AUC (0 to 7 hrs) in CD-1 mouse at 10 mg/kg, po; format: ADME, organism-based; design: time < 7 hr, dose 10 mg/kg, route oral; details: in vivo
[6] = Oral bioavailability in CD-1 mouse at 10 mg/kg; format: ADME, organism-based; details: in vivo
[7] = molecular target: Cytochrome P450 1A2 (Homo sapiens, UniProt P05177); assay: Inhibition of CYP1A2 in human liver microsomes by LC-MS/MS analysis; format: ADME
Summary of the method: (§1)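 Reversible CYP inhibition measured in human liver microsomes; metabolite formation quantified by LC/MS/MS.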

[8] = molecular target: Cytochrome P450 2C19 (Homo sapiens, UniProt P33261); assay: Inhibition of CYP2C19 in human liver microsomes by LC-MS/MS analysis; format: ADME; summary of the method: as §1
[9] = molecular target: Cytochrome P450 2D6 (Homo sapiens, UniProt P10635); assay: Inhibition of CYP2D6 in human liver microsomes by LC-MS/MS analysis; format: ADME; summary of the method: as §1
[10] = molecular target: Cytochrome P450 3A4 (Homo sapiens, UniProt P08684); assay: Inhibition of CYP3A4 in human liver microsomes by LC-MS/MS analysis; format: ADME; summary of the method: as §1
[11] = Volume of distribution in CD-1 mouse at 10 mg/kg, po; format: ADME, organism-based; details: in vivo
[12] = test system: MDA-MB-231; assay: Inhibition of paclitaxel-induced FMS expression in human MDA-MB-231 cells by Western blot analysis; format: functional, cell-based
[13] = test system: MDA-MB-231; assay: Synergistic growth inhibition of human MDA-MB-231 cells assessed as combination index at 5 uM after 24 hrs in presence of paclitaxel by MTS assay; format: functional
Summary of the method: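 MDA-MB-231 human breast adenocarcinoma cells were treated with the test agent, paclitaxel, or both together, and cell growth inhibition was measured. Synergy was expressed as a combination index (CI) calculated from the growth-inhibition data.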

[14] = molecular target: Discoidin domain-containing receptor 2 (Homo sapiens, UniProt Q16832); assay: Inhibition of recombinant human N-terminal His6-tagged DDR2 (467 to end residues) expressed in baculovirus infected Sf21 insect cells using Axltide as substrate in presence of [gamma-33P]-ATP or [gamma-32P]-ATP
Summary of the method: (§2)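 Kinase panel of twenty-eight enzymes; IC50 values determined with ATP at the respective Km of each kinase.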

[15] = molecular target: Vascular endothelial growth factor receptor 2 (Homo sapiens, UniProt P35968); assay: Inhibition of recombinant human N-terminal His6-tagged KDR (790 to end residues) expressed in baculovirus infected Sf21 insect cells using MBP as substrate in presence of [gamma-33P]-ATP or [gamma-32P]-ATP; summary of the method: as §2
[16] = molecular target: T1, Angiopoietin-1 receptor (Homo sapiens, UniProt Q02763); assay: Inhibition of recombinant human N-terminal His6-tagged Tie2 (771 to end residues) expressed in baculovirus infected Sf21 insect cells using Poly (Glu4-Tyr) (4:1) as substrate in presence of [gamma-33P]-ATP or [gamma-32P]-ATP
[17] = molecular target: NUAK family SNF1-like kinase 1 (Homo sapiens) (UniProt O60285); assay: Inhibition of recombinant human N-terminal His6-tagged ARK5 (2 to end residues) expressed in baculovirus infected Sf21 insect cells at 1 uM using CHKtide as substrate in presence of [gamma-33P]-ATP or [gamma-32P]-ATP relative to control
[18] = molecular target: Mast/stem cell growth factor receptor Kit (Homo sapiens) (UniProt P10721); assay: Inhibition of recombinant human N-terminal GST-tagged c-Kit (544 to end residues) expressed in baculovirus infected Sf21 insect cells at 1 uM using Poly (Glu4-Tyr) (4:1) as substrate in presence of [gamma-33P]-ATP or [gamma-32P]-ATP relative to control
[19] = molecular target: Receptor-type tyrosine-protein kinase FLT3 (Homo sapiens) (UniProt P36888); assay: Inhibition of recombinant human N-terminal GST-tagged FLT3 (564 to end residues) expressed in baculovirus infected Sf21 insect cells at 1 uM using Abltide as substrate in presence of [gamma-33P]-ATP or [gamma-32P]-ATP relative to control
[20] = molecular target: Tyrosine-protein kinase Lck (Homo sapiens) (UniProt P06239); assay: Inhibition of recombinant human full-length N-terminal His6-tagged LCK expressed in baculovirus infected Sf21 insect cells at 1 uM in presence of [gamma-33P]-ATP or [gamma-32P]-ATP relative to control
[21] = molecular target: Platelet-derived growth factor receptor alpha (Homo sapiens) (UniProt P16234); assay: Inhibition of recombinant human N-terminal His6-tagged PDGFRalpha (550 to end residues) expressed in baculovirus infected Sf21 insect cells at 1 uM using Poly (Glu4-Tyr) (4:1) as substrate in presence of [gamma-33P]-ATP or [gamma-32P]-ATP relative to control
[22] = molecular target: Tyrosine-protein kinase FRK (Homo sapiens) (UniProt P42685); assay: Inhibition of recombinant human N-terminal His6-tagged PTK5 (218 to end residues) expressed in baculovirus infected Sf21 insect cells at 1 uM using JAK3tide as substrate in presence of [gamma-33P]-ATP or [gamma-32P]-ATP relative to control
[23] = molecular target: Discoidin domain-containing receptor 2 (Homo sapiens) (UniProt Q16832); assay: Inhibition of recombinant human N-terminal His6-tagged DDR2 (467 to end residues) expressed in baculovirus infected Sf21 insect cells at 1 uM using Axltide as substrate in presence of [gamma-33P]-ATP or [gamma-32P]-ATP relative to control
[24] = molecular target: Maternal embryonic leucine zipper kinase (Homo sapiens, UniProt Q14680); assay: Inhibition of recombinant human N-terminal GST-tagged MELK (1 to 340 residues) expressed in baculovirus infected Sf21 insect cells at 1 uM using KKLNRTLSFAEPG as substrate in presence of [gamma-33P]-ATP or [gamma-32P]-ATP relative to control
[25] = molecular target: T1, Angiopoietin-1 receptor; assay: Inhibition of recombinant human N-terminal His6-tagged Tie2 (771 to end residues) expressed in baculovirus infected Sf21 insect cells at 1 uM using Poly (Glu4-Tyr) (4:1) as substrate in presence of [gamma-33P]-ATP or [gamma-32P]-ATP relative to control
[26] = molecular target: Ephrin type-B receptor 4 (Homo sapiens) (UniProt P54760); assay: Inhibition of recombinant human N-terminal His6-tagged EphB4 (561 to end residues) expressed in baculovirus infected Sf21 insect cells using poly (Glu, Tyr) (4:1) as substrate in presence of [gamma-33P]-ATP or [gamma-32P]-ATP relative to control; details: concentration not given here

T1 sequence (Q02763 whole entry): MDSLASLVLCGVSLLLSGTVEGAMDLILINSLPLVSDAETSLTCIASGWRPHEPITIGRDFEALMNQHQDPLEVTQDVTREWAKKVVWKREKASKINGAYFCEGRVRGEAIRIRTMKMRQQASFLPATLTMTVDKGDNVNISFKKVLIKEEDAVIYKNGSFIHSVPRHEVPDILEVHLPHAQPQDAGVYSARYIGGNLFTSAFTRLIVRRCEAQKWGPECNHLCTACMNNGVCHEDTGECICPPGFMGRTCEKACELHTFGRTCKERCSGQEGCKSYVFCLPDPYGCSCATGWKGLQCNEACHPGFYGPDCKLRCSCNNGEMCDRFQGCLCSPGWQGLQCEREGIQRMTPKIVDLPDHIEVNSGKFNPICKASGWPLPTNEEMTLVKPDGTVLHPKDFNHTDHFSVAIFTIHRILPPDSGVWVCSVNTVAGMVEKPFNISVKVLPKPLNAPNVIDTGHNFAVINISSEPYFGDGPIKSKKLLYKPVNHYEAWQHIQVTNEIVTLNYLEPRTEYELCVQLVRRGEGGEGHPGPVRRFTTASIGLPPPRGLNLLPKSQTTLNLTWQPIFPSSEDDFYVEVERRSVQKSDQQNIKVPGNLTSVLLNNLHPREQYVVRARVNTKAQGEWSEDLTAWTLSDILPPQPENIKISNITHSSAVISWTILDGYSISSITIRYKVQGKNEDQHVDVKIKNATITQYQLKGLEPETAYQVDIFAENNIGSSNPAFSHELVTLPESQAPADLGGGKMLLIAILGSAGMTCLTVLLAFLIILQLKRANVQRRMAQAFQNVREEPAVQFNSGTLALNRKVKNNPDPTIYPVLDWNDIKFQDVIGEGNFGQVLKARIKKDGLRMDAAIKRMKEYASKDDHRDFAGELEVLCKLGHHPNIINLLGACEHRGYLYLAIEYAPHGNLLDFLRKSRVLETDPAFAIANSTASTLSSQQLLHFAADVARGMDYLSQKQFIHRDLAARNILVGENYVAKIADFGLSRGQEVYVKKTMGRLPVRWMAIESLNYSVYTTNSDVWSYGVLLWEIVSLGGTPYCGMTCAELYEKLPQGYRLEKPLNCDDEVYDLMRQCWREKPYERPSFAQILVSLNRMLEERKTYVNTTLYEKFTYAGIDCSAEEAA
Chain of Maternal embryonic leucine zipper kinase (Q14680 whole entry, looked up, the tested form may be a part): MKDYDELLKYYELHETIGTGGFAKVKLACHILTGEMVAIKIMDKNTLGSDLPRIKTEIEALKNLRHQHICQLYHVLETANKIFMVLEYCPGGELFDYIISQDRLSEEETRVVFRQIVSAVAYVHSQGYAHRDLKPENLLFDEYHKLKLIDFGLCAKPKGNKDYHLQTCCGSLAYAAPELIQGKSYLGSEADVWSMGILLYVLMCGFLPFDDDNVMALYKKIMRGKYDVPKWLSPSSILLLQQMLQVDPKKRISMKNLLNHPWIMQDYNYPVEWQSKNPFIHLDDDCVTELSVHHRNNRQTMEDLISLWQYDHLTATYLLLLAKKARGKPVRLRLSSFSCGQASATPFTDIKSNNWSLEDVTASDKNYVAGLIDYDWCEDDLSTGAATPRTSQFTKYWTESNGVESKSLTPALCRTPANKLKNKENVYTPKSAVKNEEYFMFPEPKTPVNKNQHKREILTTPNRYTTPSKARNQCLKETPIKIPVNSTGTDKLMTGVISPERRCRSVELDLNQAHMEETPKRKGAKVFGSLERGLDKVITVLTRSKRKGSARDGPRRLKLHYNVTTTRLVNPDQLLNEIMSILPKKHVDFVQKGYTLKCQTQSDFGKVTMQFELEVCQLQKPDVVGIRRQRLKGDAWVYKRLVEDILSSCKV
Chain of NUAK family SNF1-like kinase 1 (Homo sapiens) (O60285 whole entry): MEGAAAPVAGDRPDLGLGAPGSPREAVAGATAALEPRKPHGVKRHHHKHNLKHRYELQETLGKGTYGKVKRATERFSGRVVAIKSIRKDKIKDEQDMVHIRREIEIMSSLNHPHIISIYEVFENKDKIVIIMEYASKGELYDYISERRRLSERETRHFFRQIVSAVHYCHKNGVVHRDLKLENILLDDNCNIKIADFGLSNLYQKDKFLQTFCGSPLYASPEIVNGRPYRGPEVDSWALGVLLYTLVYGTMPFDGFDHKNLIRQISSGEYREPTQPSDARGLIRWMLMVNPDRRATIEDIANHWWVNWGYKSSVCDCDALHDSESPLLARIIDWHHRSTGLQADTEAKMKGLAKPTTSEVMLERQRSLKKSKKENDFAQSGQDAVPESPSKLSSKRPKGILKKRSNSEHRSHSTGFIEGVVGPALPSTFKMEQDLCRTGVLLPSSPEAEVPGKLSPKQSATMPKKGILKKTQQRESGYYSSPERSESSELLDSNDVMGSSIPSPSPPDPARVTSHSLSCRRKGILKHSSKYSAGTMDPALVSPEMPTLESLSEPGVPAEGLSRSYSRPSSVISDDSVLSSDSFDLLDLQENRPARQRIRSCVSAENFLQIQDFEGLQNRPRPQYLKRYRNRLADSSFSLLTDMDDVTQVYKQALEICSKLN
Chain of Mast/stem cell growth factor receptor Kit (Homo sapiens) (P10721 whole entry): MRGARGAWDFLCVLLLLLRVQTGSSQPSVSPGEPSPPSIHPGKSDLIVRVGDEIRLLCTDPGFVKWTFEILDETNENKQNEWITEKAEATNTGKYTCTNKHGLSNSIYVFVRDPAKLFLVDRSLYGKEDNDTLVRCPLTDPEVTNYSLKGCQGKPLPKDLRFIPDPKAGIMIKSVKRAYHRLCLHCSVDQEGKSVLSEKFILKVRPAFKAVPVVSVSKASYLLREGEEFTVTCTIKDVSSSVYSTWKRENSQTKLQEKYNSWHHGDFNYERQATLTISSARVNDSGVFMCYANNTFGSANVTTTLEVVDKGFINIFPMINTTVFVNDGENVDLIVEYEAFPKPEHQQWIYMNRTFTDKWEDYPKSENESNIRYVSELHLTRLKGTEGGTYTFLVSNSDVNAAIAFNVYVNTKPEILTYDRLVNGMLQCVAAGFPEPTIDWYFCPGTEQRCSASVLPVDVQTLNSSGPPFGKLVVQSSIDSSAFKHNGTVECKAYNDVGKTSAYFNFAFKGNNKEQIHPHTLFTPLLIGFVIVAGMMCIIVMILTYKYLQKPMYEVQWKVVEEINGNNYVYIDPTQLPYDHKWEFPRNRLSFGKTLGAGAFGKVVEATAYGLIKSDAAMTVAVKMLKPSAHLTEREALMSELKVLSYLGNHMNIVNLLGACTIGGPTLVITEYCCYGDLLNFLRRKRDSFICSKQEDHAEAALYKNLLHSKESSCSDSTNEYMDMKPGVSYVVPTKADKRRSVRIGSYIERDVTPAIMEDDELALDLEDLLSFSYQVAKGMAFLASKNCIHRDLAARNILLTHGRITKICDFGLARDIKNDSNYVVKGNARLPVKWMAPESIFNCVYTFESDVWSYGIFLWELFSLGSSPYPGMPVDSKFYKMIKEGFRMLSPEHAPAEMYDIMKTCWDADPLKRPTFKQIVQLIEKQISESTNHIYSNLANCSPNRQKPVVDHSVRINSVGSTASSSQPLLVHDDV
Chain of Tyrosine-protein kinase Lck (Homo sapiens) (P06239 2-509 limits assumed): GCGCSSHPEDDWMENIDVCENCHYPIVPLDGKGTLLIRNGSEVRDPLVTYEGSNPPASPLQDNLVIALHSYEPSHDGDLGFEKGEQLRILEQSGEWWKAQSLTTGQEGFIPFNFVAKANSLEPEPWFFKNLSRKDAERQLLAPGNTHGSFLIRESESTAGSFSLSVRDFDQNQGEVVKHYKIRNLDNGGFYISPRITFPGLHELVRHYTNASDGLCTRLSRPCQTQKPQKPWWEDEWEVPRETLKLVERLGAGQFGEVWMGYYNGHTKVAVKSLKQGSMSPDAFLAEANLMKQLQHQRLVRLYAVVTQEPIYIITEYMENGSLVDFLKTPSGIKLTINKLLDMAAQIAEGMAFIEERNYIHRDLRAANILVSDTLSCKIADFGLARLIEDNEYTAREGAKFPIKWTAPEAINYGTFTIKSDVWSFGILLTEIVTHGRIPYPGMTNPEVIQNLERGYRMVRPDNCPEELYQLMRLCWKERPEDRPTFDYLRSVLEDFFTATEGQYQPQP
Chain of Platelet-derived growth factor receptor alpha (Homo sapiens) (P16234 whole entry): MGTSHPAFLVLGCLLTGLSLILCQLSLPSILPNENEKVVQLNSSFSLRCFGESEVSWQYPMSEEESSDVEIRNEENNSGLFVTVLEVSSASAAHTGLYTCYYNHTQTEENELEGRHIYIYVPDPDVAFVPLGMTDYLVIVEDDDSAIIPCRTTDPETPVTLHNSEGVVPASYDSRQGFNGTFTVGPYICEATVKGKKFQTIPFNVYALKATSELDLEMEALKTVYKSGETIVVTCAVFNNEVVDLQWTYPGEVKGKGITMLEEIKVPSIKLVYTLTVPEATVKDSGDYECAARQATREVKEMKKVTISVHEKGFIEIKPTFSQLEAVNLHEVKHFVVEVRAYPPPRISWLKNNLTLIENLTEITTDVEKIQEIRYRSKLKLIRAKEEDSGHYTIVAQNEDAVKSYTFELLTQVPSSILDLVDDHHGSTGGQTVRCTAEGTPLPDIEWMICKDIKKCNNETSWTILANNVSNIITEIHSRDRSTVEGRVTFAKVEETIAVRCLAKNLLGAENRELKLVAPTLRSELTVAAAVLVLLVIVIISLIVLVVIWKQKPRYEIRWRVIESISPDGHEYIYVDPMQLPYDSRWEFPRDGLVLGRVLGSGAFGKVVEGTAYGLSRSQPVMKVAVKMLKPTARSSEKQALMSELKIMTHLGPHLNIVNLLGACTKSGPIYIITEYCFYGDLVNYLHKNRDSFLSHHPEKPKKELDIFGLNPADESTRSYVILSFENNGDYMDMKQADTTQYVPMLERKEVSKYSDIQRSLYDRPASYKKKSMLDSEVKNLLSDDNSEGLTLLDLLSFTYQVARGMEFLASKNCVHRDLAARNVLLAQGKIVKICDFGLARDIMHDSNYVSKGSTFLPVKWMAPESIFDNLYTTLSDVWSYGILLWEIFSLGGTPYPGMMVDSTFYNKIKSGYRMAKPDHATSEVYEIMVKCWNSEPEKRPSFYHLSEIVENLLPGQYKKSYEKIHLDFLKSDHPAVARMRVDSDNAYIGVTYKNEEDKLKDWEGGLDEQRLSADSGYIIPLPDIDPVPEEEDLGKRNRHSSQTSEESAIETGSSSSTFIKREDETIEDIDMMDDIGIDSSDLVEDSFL

Molecule `Cc1cccc(Cn2nc(C)c3c(NC(=O)c4csc5c(N)ncnc45)cccc32)n1` has an IC50 [1] of 0.002 µM, a Cmax [2] of 2550 ng/mL and an AUC(0-t) at 7 h [3] of 3370 ng·h/mL. The Vd [4] was 2 L/kg, the AUC(0-t) at 7 h [5] was 4040 ng·h/mL and the bioavailability [6] was 36%. It also gave an IC50 [7] greater than 20 µM, an IC50 [8] greater than 20 µM and an IC50 [9] greater than 20 µM. The IC50 [10] was greater than 20 µM, the Vd [11] was 7.5 L/kg and the inhibition [12] was “Dose-dependent effect”. It also gave a CI [13] of less than 0.1, an IC50 [14] of 0.064 µM and an IC50 [15] of 0.527 µM. For the same molecule, the IC50 [16] was 0.208 µM, the inhibition [17] was 20% and the inhibition [18] was 27%. It also gave an inhibition [19] of 59%, an inhibition [20] of 20% and an inhibition [21] of 2%. The inhibition [22] was 19%, the inhibition [23] was greater than 60% and the inhibition [24] was greater than 60%. The inhibition [25] was greater than 60% and the inhibition [26] was 2%.

Source: ChEMBL document CHEMBL4371041, “Synthesis and evaluation of thieno[3,2-d]pyrimidine derivatives as novel FMS inhibitors” (Bioorg Med Chem Lett, 2019)
